Molecular target: Potassium channel subfamily K member 9 (Homo sapiens) (UniProt Q9NPC2)
Experiment: concentration-dependent TASK-3 (KCNK9) blockade – HEK293 cells, thallium flux, SAR follow-up (AID 504846)
Settings: HEK293-KCNK9, FluxOR thallium flux fluorescence; series mostly up to 30 µM; flux ratio, lower = inhibition: at the top concentration;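 active means blocks the KCNK9 potassium channel at some tested concentration and gives a dose response curve; inactive means the rest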
Procedure, shortened: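 assay system = HEK293 cells stably expressing KCNK9, loaded with FluxOR thallium-sensitive dye | probe or stimulus = K2SO4 and Tl2SO4 flux stimulus (stock 25 mM, 7 mM) | dosing = concentration-response series | timing = 20 min room-temperature compound exposure, 110 s post-stimulus read | measured by = kinetic FluxOR thallium-flux fluorescence measurement | repeats = replicate dose series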

Sequence of Potassium channel subfamily K member 9 (Homo sapiens) (Q9NPC2 whole entry, looked up): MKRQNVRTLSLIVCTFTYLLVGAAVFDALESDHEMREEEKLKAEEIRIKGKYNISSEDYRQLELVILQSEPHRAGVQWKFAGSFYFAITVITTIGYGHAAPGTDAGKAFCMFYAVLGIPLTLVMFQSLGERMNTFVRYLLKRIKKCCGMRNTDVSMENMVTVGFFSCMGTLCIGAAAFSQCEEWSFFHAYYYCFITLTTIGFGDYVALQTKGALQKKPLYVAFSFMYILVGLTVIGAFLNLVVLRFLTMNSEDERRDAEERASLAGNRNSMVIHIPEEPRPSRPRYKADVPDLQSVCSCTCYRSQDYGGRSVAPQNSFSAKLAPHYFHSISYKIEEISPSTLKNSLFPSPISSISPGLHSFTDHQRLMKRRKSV

Flux ratio, lower = inhibition, inactive:
Cc1cccc(NC(=O)c2ccccc2NC(=O)c2ccccc2)c1 0.812
Cc1cccc(C(=O)Nc2cccc(C(=O)Nc3ccccc3)c2)c1 0.726
Cc1cccc(NC(=O)c2cccc(NC(=O)c3ccccc3)c2)c1 0.844
Cc1cccc(C(=O)Nc2ccccc2C(=O)Nc2ccccc2)c1 0.782
Cc1cccc(C(=O)Nc2ccc(C(=O)Nc3ccccc3)cc2)c1 0.771

Reference: PubChem BioAssay AID504846 (Johns Hopkins Ion Channel Center, 2011)
